The results in this text go back to ChEMBL document CHEMBL2380248, “Matrix metalloproteinase inhibitors based on the 3-mercaptopyrrolidine core” (J Med Chem, 2013).

Activity calls are given as the source filed them. The rule behind the calls is not given here. Some results are limits rather than exact numbers.

Data set [1] addresses 72 kDa type IV collagenase (Homo sapiens, UniProt P08253). Kind of data set: Inhibition of MMP-2 (unknown origin) using Mca-PLGLDpa-AR-NH2 as substrate preincubated for 30 mins by fluorescence assay. The note with it: read-out: Ki(app). A digest of the protocol: (§1)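 Fluorogenic assay at 25°C in 50 mM HEPES pH 7.5, 10 mM CaCl2, 200 mM NaCl, 0.01% Brij-35, 5 μM TCEP. Inhibitor in DMSO preincubated 30 min with enzyme (0.2–7 nM), then started with Mca-PLGLDpa-AR-NH2 (4 μL of […] in 50% DMSO); product release followed at λex 328/λem 393 nm.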

Data set [2] has as its target T1, Matrilysin (Homo sapiens, UniProt P09237).
T1 sequence (P09237 whole entry): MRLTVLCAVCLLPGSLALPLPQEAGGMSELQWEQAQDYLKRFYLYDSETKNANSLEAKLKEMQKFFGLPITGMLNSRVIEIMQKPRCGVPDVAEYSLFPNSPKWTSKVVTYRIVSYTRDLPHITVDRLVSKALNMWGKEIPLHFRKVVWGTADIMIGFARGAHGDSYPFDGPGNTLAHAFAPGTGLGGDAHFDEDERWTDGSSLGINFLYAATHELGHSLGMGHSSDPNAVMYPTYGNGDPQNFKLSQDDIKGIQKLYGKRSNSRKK
As to the kind of experiment: Inhibition of MMP-7 (unknown origin) using Mca-PLGLDpa-AR-NH2 as substrate preincubated for 30 mins by fluorescence assay. As to conditions: read-out: Ki(app). An outline of the steps:
as §1

Data set [3] concerns the target Stromelysin-1 (Homo sapiens, UniProt P08254). Kind of data set: Inhibition of MMP-3 (unknown origin) using Mca-PLGLDpa-AR-NH2 as substrate preincubated for 30 mins by fluorescence assay. As to conditions: read-out: Ki(app). A digest of the protocol:
as §1

For data set [4], the target named is T2, Matrix metalloproteinase-9 (Homo sapiens, UniProt P14780). Kind of data set: Inhibition of MMP-9 (unknown origin) using Mca-PLGLDpa-AR-NH2 as substrate preincubated for 30 mins by fluorescence assay. The note with it: read-out: Ki(app). A digest of the protocol: as §1
T2 sequence (P14780 whole entry): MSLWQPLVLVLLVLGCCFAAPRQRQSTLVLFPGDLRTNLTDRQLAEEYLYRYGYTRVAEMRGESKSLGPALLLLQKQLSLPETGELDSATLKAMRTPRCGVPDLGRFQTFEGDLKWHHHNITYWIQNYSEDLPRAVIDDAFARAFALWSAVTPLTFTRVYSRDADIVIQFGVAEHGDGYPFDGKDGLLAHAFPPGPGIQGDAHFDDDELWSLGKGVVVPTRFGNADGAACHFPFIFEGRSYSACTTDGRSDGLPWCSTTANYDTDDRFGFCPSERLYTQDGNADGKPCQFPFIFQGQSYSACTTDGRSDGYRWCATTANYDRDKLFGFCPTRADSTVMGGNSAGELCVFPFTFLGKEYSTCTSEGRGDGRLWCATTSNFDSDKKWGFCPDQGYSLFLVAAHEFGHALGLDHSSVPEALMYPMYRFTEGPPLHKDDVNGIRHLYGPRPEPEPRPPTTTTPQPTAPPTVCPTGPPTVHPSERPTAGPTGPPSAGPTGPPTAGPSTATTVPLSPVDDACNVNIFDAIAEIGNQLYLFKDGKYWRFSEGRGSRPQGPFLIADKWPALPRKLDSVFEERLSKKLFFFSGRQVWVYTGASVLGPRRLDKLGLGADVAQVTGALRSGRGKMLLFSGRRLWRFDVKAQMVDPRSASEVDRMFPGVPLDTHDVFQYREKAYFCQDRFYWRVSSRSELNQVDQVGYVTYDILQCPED
Data set [5] concerns the target Collagenase 3 (Homo sapiens, UniProt P45452). Kind of data set: Inhibition of MMP-13 (unknown origin) using Mca-PLGLDpa-AR-NH2 as substrate preincubated for 30 mins by fluorescence assay. The note with it: read-out: Ki(app). A digest of the protocol:
as §1

The target of data set [6] is Matrix metalloproteinase-14 (Homo sapiens, UniProt P50281). Kind of data set: Inhibition of MMP-14 (unknown origin) using Mca-PLGLDpa-AR-NH2 as substrate preincubated for 30 mins by fluorescence assay. As to conditions: read-out: Ki(app). A digest of the protocol:
as §1

For data set [7], the target named is T3, Interstitial collagenase (Homo sapiens, UniProt P03956).
T3 sequence (P03956 whole entry): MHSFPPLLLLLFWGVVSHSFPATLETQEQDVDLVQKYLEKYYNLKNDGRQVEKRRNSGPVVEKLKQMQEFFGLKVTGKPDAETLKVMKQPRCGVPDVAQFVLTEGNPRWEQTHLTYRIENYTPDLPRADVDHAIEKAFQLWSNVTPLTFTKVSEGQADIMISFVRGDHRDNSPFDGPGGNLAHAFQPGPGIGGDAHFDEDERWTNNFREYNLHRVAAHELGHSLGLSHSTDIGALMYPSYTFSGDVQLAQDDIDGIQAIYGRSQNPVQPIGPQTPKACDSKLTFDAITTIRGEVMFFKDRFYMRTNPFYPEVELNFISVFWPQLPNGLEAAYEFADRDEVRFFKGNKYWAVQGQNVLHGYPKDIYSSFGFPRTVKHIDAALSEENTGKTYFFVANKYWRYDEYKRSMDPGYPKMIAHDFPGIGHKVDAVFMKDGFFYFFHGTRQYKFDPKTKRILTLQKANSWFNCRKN
Kind of data set: Inhibition of MMP-1 (unknown origin) using Mca-PLGLDpa-AR-NH2 as substrate preincubated for 30 mins by fluorescence assay. The note with it: read-out: Ki(app). An outline of the steps:
as §1

Data set [8] in a line: Cytotoxicity against human MSC assessed as cell killing up to 100 uM after 24 hrs by trypan blue staining-based hemocytometric analysis relative to control. An outline of the steps:
(§2)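 Low-passage hMSCs grown in αMEM with L-glutamine, penicillin, streptomycin, 20% FBS at 37°C, 5% CO2; fed every three days to 75% confluency, then given fresh media with inhibitor (log panel 1 μM to 100 μM, constant final DMSO) for 24 h. Cells washed with PBS, trypsinized, pelleted, Trypan Blue counted by hemocytometer; normalized to control, triplicate, mean ± SEM; >20% killing deemed cytotoxic.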

A short description of data set [9]: Stability of the compound in alpha-modified minimum essential medium at 10000 x IC50 up to 72 hrs in presence of fetal bovine serum. The class given is ADME. As to conditions: cattle. A digest of the protocol:
(§3)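 Aliquots then incubated 30 min with MMP-9 (final ~1 nM) in HEPES buffer before substrate addition; relative rates (νi/νo) taken in triplicate and plotted versus time; mean ± SEM.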

Data set [10] can be described thus: Cytotoxicity against human MSC assessed as reduction in cell number at 100 uM after 24 hrs by trypan blue staining-based hemocytometric analysis relative to control. The arrangement: scale not given: the % may be the effect or the level left. An outline of the steps:
as §2

In data set [11] the target is T2, Matrix metalloproteinase-9. As to the kind of experiment: Inhibition of MMP-9 (unknown origin) at 10000 x IC50 incubated up to 72 hrs prior to enzyme addition measured after 30 mins in presence of 20% fetal bovine serum. An outline of the steps: as §3

Chain of Stromelysin-1 (P08254 whole entry): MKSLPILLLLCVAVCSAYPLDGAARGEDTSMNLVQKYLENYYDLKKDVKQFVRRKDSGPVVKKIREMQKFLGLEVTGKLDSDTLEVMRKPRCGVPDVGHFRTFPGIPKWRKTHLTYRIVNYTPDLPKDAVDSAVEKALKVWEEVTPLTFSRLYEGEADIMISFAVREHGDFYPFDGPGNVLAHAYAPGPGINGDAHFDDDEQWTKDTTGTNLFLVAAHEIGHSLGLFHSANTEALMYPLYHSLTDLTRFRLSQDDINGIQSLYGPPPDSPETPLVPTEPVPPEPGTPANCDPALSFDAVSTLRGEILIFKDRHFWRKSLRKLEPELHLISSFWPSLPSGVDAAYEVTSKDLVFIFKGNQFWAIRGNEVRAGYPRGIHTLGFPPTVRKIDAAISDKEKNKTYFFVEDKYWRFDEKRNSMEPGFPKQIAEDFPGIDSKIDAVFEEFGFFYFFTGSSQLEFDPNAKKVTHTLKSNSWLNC
Chain of 72 kDa type IV collagenase (P08253 whole entry): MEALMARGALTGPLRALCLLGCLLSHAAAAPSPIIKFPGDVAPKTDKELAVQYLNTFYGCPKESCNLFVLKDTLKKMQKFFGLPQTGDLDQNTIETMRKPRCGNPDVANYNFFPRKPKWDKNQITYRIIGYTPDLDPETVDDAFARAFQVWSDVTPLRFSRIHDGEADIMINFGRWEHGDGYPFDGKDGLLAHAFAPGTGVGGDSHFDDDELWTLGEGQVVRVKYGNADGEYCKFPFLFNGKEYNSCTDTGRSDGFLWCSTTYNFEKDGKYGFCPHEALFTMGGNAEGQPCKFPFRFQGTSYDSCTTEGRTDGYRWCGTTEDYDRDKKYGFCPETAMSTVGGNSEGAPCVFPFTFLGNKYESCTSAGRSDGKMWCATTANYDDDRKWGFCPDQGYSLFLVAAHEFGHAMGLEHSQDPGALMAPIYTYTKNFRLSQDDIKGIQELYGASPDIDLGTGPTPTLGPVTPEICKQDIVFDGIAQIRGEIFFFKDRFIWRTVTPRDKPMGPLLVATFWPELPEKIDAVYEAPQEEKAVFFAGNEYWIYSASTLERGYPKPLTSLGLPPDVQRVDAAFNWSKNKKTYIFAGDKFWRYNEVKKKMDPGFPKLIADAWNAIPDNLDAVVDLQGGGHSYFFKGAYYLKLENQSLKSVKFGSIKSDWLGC

Turning to `O=S(=O)(N[C@@H]1CCC[C@@H]1S)c1ccc(Oc2ccccc2)cc1`, the Ki in data set [1] is 25 µM; in data set [2], more than 200 µM; in data set [3], more than 200 µM; in data set [4] it was more than 1.6 µM; in data set [5], more than 100 µM; in [6], 25 µM. Further, the Ki in [7] was more than 200 µM.

Consider `O=C(NCCN1C(=O)c2ccccc2C1=O)N1C[C@H](NS(=O)(=O)c2ccc(Oc3ccccc3)cc2)[C@@H](S)C1` (racemic), for which the Ki in data set [2] is more than 12 µM. The Activity result in data set [8] is given as “<= 20%”.

Take `O=S(=O)(N[C@H]1CCC[C@@H]1S)c1ccccc1` (racemic): the Ki is 7.2 µM in data set [1]; more than 50 µM in [2]; more than 200 µM in data set [3]; 9.6 µM in [4]; 3.4 µM in data set [5]; 3 µM in data set [6]. Besides, in data set [7], the Ki was more than 20 µM.

Take `O=S(=O)(N[C@H]1CCC[C@@H]1S)c1ccc(Oc2ccccc2)cc1` (racemic) [listing 1 of 2 here]: the Ki was 0.018 µM in data set [1]; more than 20 µM in [2]; 0.025 µM in data set [4]; 0.015 µM in data set [5]; 0.018 µM in data set [6]; 3.4 µM in data set [7]. In data set [9], the Stability entry is recorded as “Stable”. Moreover, the Activity in data set [10] is reported as 40%; in data set [8] it was “<= 20%”.

As for `O=S(=O)(N[C@H]1CCC[C@@H]1O)c1ccc(Oc2ccccc2)cc1` (racemic), the Ki in data set [1] is 50 µM; in data set [2], more than 200 µM; in data set [3], more than 200 µM; in data set [4], 200 µM; in [5], 100 µM; in data set [6], more than 200 µM. For the same molecule, in data set [7], the Ki was more than 200 µM.

On to `O=C(N[C@H]1CCC[C@@H]1S)c1ccc(Oc2ccccc2)cc1` (racemic), for which the Ki in data set [1] was 5.7 µM; in data set [2], 5.7 µM; in data set [3], more than 200 µM; in data set [4], 4.3 µM; in [5], 28 µM; in data set [6], more than 25 µM. Moreover, the Ki in data set [7] was more than 200 µM.

With `NC(=O)N1C[C@H](NS(=O)(=O)c2ccc(Oc3ccccc3)cc2)[C@@H](S)C1` (racemic), in data set [2], the Ki is more than 25 µM. The Stability entry in data set [9] is “Stable”. Moreover, in [8], the Activity result was “<= 20%”.

Regarding `CC(=O)NCCCCCC(=O)N1C[C@H](NS(=O)(=O)c2ccc(Oc3ccccc3)cc2)[C@@H](S)C1` (racemic), the Stability result in data set [9] was “Stable”. In addition, the Activity entry in [8] is given as “<= 20%”. Also, the Ki in data set [7] is more than 6 µM.

`Cl.NCCCCCC(=O)N1C[C@H](NS(=O)(=O)c2ccc(Oc3ccccc3)cc2)[C@@H](S)C1` (racemic): the Ki in data set [1] is 0.0031 µM; in data set [4], 0.0036 µM; in data set [6] it was 0.0066 µM; in data set [7], more than 3 µM. The Stability result in data set [9] was “Stable”. The Activity result in [8] is recorded as “<= 20%”. For the same molecule, in data set [11], the inhibition result is “Active”.

Regarding `NCCCCCC(=O)N1C[C@H](NS(=O)(=O)c2ccc(Oc3ccccc3)cc2)[C@@H](O)C1` (racemic), the Ki was 7 µM in data set [1]; more than 100 µM in data set [2]; more than 100 µM in data set [3]; 30 µM in [4]; more than 200 µM in data set [5]; 85 µM in [6]. Besides, in [7], the Ki is more than 50 µM.

As for `O=S(=O)(N[C@H]1CCC[C@@H]1S)c1ccc(Oc2ccccc2)cc1` (racemic) [listing 2 of 2 here], the inhibition result in [11] is “Active”.
